# Test results published in PMC5679012 (Chemistry (Weinheim an der Bergstrasse, Germany), 2017).
# Assay: CO release kinetics by increase of fluorescence intensity in DMSO/PBS
# Assay type: physicochemical
# Details: fluorescence increase (450 nm); 100 μM; DMSO/PBS (pH = 7.4) 4:1, 37 °C
# In short: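 Test compounds of scaffolds I and II were dissolved in DMSO/PBS (pH 7.4, 4:1) at 100 μM final and held at 37 °C. CO release was tracked as the rise in fluorescence intensity at 450 nm, read at successive time points. Each experiment was repeated three times independently.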
compound,measurement,value
C#CC(C)(C)NC(=O)C1=C2C(=C(c3ccccc3)C1=O)c1cccc3cccc2c13 [BW-CO-111],"k, CO release rate",3.31 ± 0.28 h⁻¹
same,"t1/2, half-life for CO release",~12 min
